In ChEMBL document CHEMBL1126688, “Interphenylene 7-oxabicyclo[2.2.1]heptane oxazoles. Highly potent, selective, and long-acting thromboxane A2 receptor antagonists” (J Med Chem, 1993):

What was measured:
Mus musculus [1] = assay: In vivo duration of action required to prevent death in mice, after iv administration of U-46619 (2 mg/kg) at 10 mg/kg po administration of compound
Homo sapiens [2] = organism: Homo sapiens; assay: Inhibitory activity against platelet aggregation, induced by arachidonic acid in human platelet rich plasma; type: functional; conditions: read-out: I50
Summary of the method: (§1)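 Human platelet-rich plasma. Aggregation was induced by exogenous arachidonic acid or by the TxA2 mimetic U-46,619, each at a single fixed agonist level. I50 was taken as the antagonist concentration giving 50% inhibition of aggregation.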

Thromboxane A2 receptor = molecular target: T1, Thromboxane A2 receptor (Homo sapiens, UniProt P21731); assay: Inhibitory binding activity against TXA2 receptor in human platelet membrane, using [3H]-SQ 29548 as the radioligand
T1 sequence (P21731 whole entry): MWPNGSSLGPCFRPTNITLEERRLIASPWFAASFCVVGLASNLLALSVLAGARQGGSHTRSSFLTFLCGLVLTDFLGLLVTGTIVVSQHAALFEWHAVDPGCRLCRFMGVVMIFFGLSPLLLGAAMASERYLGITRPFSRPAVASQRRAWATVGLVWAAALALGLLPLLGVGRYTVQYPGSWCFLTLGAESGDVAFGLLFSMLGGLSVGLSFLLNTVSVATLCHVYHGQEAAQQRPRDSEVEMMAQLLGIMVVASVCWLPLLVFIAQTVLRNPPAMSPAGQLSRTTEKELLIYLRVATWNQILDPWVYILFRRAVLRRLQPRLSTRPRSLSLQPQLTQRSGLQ
Summary of the method: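 Competition binding of [3H]-SQ 29,548 to TxA2 receptors in human platelet membranes, measured as inhibition of specific binding. Kd (inhibition constant) was calculated from each compound's I50 value. A slope factor is also reported.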

Homo sapiens [3] = organism: Homo sapiens; assay: Inhibitory activity against platelet aggregation, induced by U-46619 in human platelet rich plasma; type: functional; conditions: read-out: I50
Summary of the method: as §1

Mus musculus [4] = assay: In vivo duration of action required to prevent death in mice, after i.v. administration of U-46619 (2 mg/kg) at 0.2 mg/kg p.o.; conditions: po
[5] = Partition coefficient (logP); type: physicochemical; conditions: octanol/water
Summary of the method: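 log P came from reversed-phase TLC Rm values on C18 plates. Eluent was acetone in 0.5 M aqueous KBr, buffered with 0.25 N triethylammonium phosphate to pH 7.3. Values were converted with a calibration curve built from shake-flask partition coefficients (pH 7.0) of seven oxabicycloheptane compounds spanning a range of lipophilicities.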

In the case of `O=C(O)CCc1ccccc1CC1C2CCC(O2)C1c1nc(C(=O)NCCc2ccc(Cl)cc2)co1` (stereo unspecified), the T50 (Mus musculus [1]) is reported as 38.7 h, the IC50 (Homo sapiens [2]) is reported as 4 nM and the Kd (Thromboxane A2 receptor) is reported as 1.3 nM. The IC50 (Homo sapiens [3]) was 14 nM, the T50 (Mus musculus [4]) was 22.7 h and the logP [5] was 1.55.
